From publication PMC7425423 (Brain Communications, 2020)

System: T98G, U87MG and E98
Experiment: Viability after Gefitinib
Type: cell-based, human
Details: 72 hours, 10 µM
In short: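 Cells were seeded at 3–5 × 10³/well in 96-well plates and allowed to attach. After 24 h the test compound was added, and viability was read at 72 h by CellTiter-Glo luminescence, normalized as % of control. U87MG and E98 were grown in DMEM and T98G in Eagle MEM, each with 10% heat-inactivated FBS, at 37°C and 5% CO2.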

## COc1cc2ncnc(Nc3ccc(F)c(Cl)c3)c2cc1OCCCN1CCOCC1 [Gefitinib]
  sensitivity of cell lines (viability): resistance
